Data taken from ChEMBL document CHEMBL1133253, “Improved antibacterial activities of coumarin antibiotics bearing 5',5'-dialkylnoviose: biological activity of RU79115” (Bioorg Med Chem Lett, 2000).
Converted amounts (≈) assume the structure as drawn.

Tests used:
Enterococcus [1] = assay: Minimum inhibitory concentration evaluated against enterococci species resistant to vancomycin [65]*; type: functional
Enterococcus [2] = assay: Minimum inhibitory concentration evaluated against enterococci species resistant to vancomycin and teicoplanin [17]*; type: functional
Enterococcus [3] = assay: Minimum inhibitory concentration evaluated against enterococci species susceptible to vancomycin [26]*; type: functional
Enterococcus [4] = assay: In vitro anti-enterococcal activity against enterococci species resistant to vancomycin [65]* expressed as geometric mean; type: functional
Enterococcus [5] = assay: In vitro anti-enterococcal activity against enterococci species resistant to vancomycin and teicoplanin [17]* expressed as geometric mean; type: functional
Enterococcus [6] = assay: In vitro anti-enterococcal activity against enterococci species susceptible to vancomycin [26]* expressed as geometric mean; type: functional
Mus musculus [7] = assay: Minimum inhibitory concentration of the subcutaneously administered compound evaluated against Staphylococcus aureus HT-18 strain in mice; type: functional
Mus musculus [8] = assay: Minimum inhibitory concentration of the subcutaneously administered compound evaluated against […] A1UC1 strain in mice; type: functional
Mus musculus [9] = assay: Minimum inhibitory concentration of the subcutaneously administered compound evaluated against vancomycin resistant Enterococci faecium D3AP9 strain in mice; type: functional
Mus musculus [10] = assay: Minimum inhibitory concentration of the subcutaneously administered compound evaluated against Enterococci faecalis D2HT6 strain in mice; type: functional
Mus musculus [11] = assay: Minimum inhibitory concentration of the subcutaneously administered compound evaluated against Enterococci faecium D3HT7 strain in mice; type: functional
Mus musculus [12] = assay: Minimum inhibitory concentration of the subcutaneously administered compound evaluated against […] B1HT3 strain in mice; type: functional
Mus musculus [13] = assay: Minimum inhibitory concentration of the subcutaneously administered compound evaluated against Staphylococcus aureus GR56 strain resistant to oxacillin in mice; type: functional
Mus musculus [14] = assay: Minimum inhibitory concentration of the subcutaneously administered compound evaluated against vancomycin resistant Enterococci faecium D3HM4 strain in mice; type: functional
Mus musculus [15] = assay: Minimum inhibitory concentration of the subcutaneously administered compound evaluated against vancomycin resistant Enterococci faecium D3HT12 strain in mice; type: functional
Mus musculus [16] = assay: Protective dose of subcutaneously administered compound against intraperitoneally-induced septicaemia model ([…] B1HT3 strain) in murine; type: functional; details: sc, read-out: PD50
Method in brief: (§1)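 Murine septicaemia was induced by intraperitoneal infection, and the compound was given subcutaneously. PD50 was derived by probit analysis.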

Mus musculus [17] = assay: Protective dose of subcutaneously administered compound against intraperitoneally-induced septicaemia model (Staphylococcus aureus GR56 strain resistant to oxacillin) in murine; type: functional; details: sc, read-out: PD50; method in brief: as §1
Mus musculus [18] = assay: Protective dose of subcutaneously administered compound against intraperitoneally-induced septicaemia model (Staphylococcus aureus HT18) in murine; type: functional; details: sc, read-out: PD50; method in brief: as §1
pneumococci = assay: In vitro anti-streptococcal activity against pneumococci resistant to penicillin [29]* expressed as geometric mean; type: functional
[19] = Minimum inhibitory concentration evaluated against pneumococci resistant to penicillin [29]*; type: functional
Staphylococcus sp. [20] = assay: Minimum inhibitory concentration evaluated against Staphylococcus species [91]*; type: functional
Method in brief: (§2)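 Two-fold agar dilution MIC, in µg/mL, against Staphylococcus panels grouped by resistance phenotype (oxacillin and/or ofloxacin resistant). Per-panel values are reported as the geometric mean and MIC90 across strains; the strain count per panel is given in brackets.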

Staphylococcus sp. [21] = assay: Minimum inhibitory concentration evaluated against Staphylococcus species resistant to ofloxacin [59]*; type: functional; method in brief: as §2
Staphylococcus sp. [22] = assay: Minimum inhibitory concentration evaluated against Staphylococcus species resistant to oxacillin [66]*; type: functional; method in brief: as §2
Staphylococcus sp. [23] = assay: Minimum inhibitory concentration evaluated against Staphylococcus species resistant to oxacillin and ofloxacin [47]*; type: functional; method in brief: as §2
Streptococcus sp. [24] = assay: In vitro anti-streptococcal activity against Streptococci species (viridans) [25]* expressed as geometric mean; type: functional
Streptococcus sp. [25] = assay: In vitro anti-streptococcal activity against Streptococci species [38]* expressed as geometric mean; type: functional
Streptococcus sp. [26] = assay: Minimum inhibitory concentration evaluated against Streptococci species (viridans) [25]*; type: functional
Streptococcus sp. [27] = assay: Minimum inhibitory concentration evaluated against Streptococci species [38]*; type: functional
Staphylococcus sp. [28] = assay: In vitro anti-staphylococcal activity against Staphylococcus species resistant to ofloxacin [59]* expressed as geometric mean; type: functional; method in brief: as §2
Staphylococcus sp. [29] = assay: In vitro anti-staphylococcal activity against Staphylococcus species resistant to oxacillin [66]* expressed as geometric mean; type: functional; method in brief: as §2
Staphylococcus sp. [30] = assay: In vitro anti-staphylococcal activity against Staphylococcus species resistant to oxacillin and ofloxacin[47]* expressed as geometric mean; type: functional; method in brief: as §2
Mus musculus [31] = assay: Protective dose of subcutaneously administered compound against intraperitoneally-induced septicaemia model (vancomycin resistant Enterococci faecium D3HT12 strain ) in murine; type: functional; details: sc, read-out: PD50; method in brief: as §1
Mus musculus [32] = assay: Protective dose of subcutaneously administered compound against intraperitoneally-induced septicaemia model (Enterococci faecalis D2HT6 strain) in murine; type: functional; details: sc, read-out: PD50; method in brief: as §1
Mus musculus [33] = assay: Protective dose of subcutaneously administered compound against intraperitoneally-induced septicaemia model (Enterococci faecium D3HT7 strain ) in murine; type: functional; details: sc, read-out: PD50; method in brief: as §1
Mus musculus [34] = assay: Protective dose of subcutaneously administered compound against intraperitoneally-induced septicaemia model ([…] A1UC1 strain) in murine; type: functional; details: sc, read-out: PD50; method in brief: as §1
Mus musculus [35] = assay: Protective dose of subcutaneously administered compound against intraperitoneally-induced septicaemia model (vancomycin resistant Enterococci faecium D3AP9 strain ) in murine; type: functional; details: sc, read-out: PD50; method in brief: as §1
Mus musculus [36] = assay: Protective dose of subcutaneously administered compound against intraperitoneally-induced septicaemia model (vancomycin resistant Enterococci faecium D3HM3 strain ) in murine; type: functional; details: sc, read-out: PD50; method in brief: as §1
Mus musculus [37] = assay: Protective dose of subcutaneously administered compound against intraperitoneally-induced septicaemia model (vancomycin resistant Enterococci faecium D3HM4 strain ) in murine; type: functional; details: sc, read-out: PD50; method in brief: as §1
Staphylococcus sp. [38] = assay: In vitro anti-staphylococcal activity against Staphylococcus species [91]* expressed as geometric mean; type: functional
Method in brief: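 Two-fold agar-dilution MICs (µg/mL) were run on a panel of staphylococcal isolates and summarised as the geometric mean across strains.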

Mus musculus [39] = assay: Minimum inhibitory concentration of the subcutaneously administered compound evaluated against Staphylococcus aureus HT-18 strain in mice (SC); type: functional
Mus musculus [40] = assay: Minimum inhibitory concentration of the subcutaneously administered compound evaluated against Enterococci faecium D3HT7 strain in mice (po); type: functional
Mus musculus [41] = assay: Minimum inhibitory concentration of the subcutaneously administered compound evaluated against Streptococcus pyogenes A1UC1 strain in mice (po); type: functional
Mus musculus [42] = assay: Minimum inhibitory concentration of the subcutaneously administered compound evaluated against […] B1HT3 strain in mice (po); type: functional
Mus musculus [43] = assay: Minimum inhibitory concentration of the subcutaneously administered compound evaluated against vancomycin resistant Enterococci faecium D3HM4 strain in mice (po); type: functional
Mus musculus [44] = assay: Minimum inhibitory concentration of the subcutaneously administered compound evaluated against vancomycin resistant Enterococci faecium D3HT12 strain in mice (po); type: functional
Mus musculus [45] = assay: Protective dose of subcutaneously administered compound against intraperitoneally-induced septicaemia model (Streptococcus pyogenes A1UC1 strain) in murine; type: functional; details: sc, read-out: PD50; method in brief: as §1
Mus musculus [46] = assay: Minimum inhibitory concentration of the subcutaneously administered compound evaluated against vancomycin resistant Enterococci faecium D3AP9 strain in mice (po); type: functional
Mus musculus [47] = assay: Minimum inhibitory concentration of the subcutaneously administered compound evaluated against vancomycin resistant Enterococci faecium D3HM3 strain in mice (po); type: functional
Mus musculus [48] = assay: Minimum inhibitory concentration of the subcutaneously administered compound evaluated against Staphylococcus aureus GR56 strain resistant to oxacillin in mice (sc)

Structure (SMILES) | MIC90 (Enterococcus [1]) [mg/L] | MIC90 (Enterococcus [2]) [mg/L] | MIC90 (Enterococcus [3]) [mg/L] | GM (Enterococcus [4]) | GM (Enterococcus [5]) | GM (Enterococcus [6]) | MIC (Mus musculus [10]) [mg/L] | ED50 (Mus musculus [16]) [mg/kg] | ED50 (Mus musculus [17]) [mg/kg] | ED50 (Mus musculus [18]) [mg/kg] | GM (pneumococci) | MIC90 [19] [mg/L] | MIC90 (Staphylococcus sp. [20]) [mg/L] | MIC90 (Staphylococcus sp. [21]) [mg/L] | MIC90 (Staphylococcus sp. [22]) [mg/L] | MIC90 (Staphylococcus sp. [23]) [mg/L] | GM (Streptococcus sp. [24]) | GM (Streptococcus sp. [25]) | MIC90 (Streptococcus sp. [26]) [mg/L] | MIC90 (Streptococcus sp. [27]) [mg/L] | also measured
CC(=O)NC[C@H]1CN(c2ccc(N3CCN(C(=O)CO)CC3)c(F)c2)C(=O)O1 [EPEREZOLID] | 1.2 (≈ 3.04 µM) | 1.2 (≈ 3.04 µM) | 0.6 (≈ 1.52 µM) | 0.72 | 0.43 | 0.51 | 0.6 (≈ 1.52 µM) | > 50 | 5 | 20 | 0.25 | 0.3 (≈ 0.761 µM) | 1.2 (≈ 3.04 µM) | 1.2 (≈ 3.04 µM) | 1.2 (≈ 3.04 µM) | 1.2 (≈ 3.04 µM) | 0.39 | 0.52 | 1.2 (≈ 3.04 µM) | 0.6 (≈ 1.52 µM) | MIC (Mus musculus [7]): 0.6 mg/L (≈ 1.52 µM); MIC (Mus musculus [8]): < 0.15 mg/L; MIC (Mus musculus [9]): 1.2 mg/L (≈ 3.04 µM); MIC (Mus musculus [11]): 0.6 mg/L (≈ 1.52 µM); MIC (Mus musculus [12]): 0.6 mg/L (≈ 1.52 µM); MIC (Mus musculus [13]): 1.2 mg/L (≈ 3.04 µM); MIC (Mus musculus [14]): 0.3 mg/L (≈ 0.761 µM); MIC (Mus musculus [15]): 0.3 mg/L (≈ 0.761 µM); GM (Staphylococcus sp. [28]): 0.71; GM (Staphylococcus sp. [29]): 0.73; GM (Staphylococcus sp. [30]): 0.72; ED50 (Mus musculus [31]): 1.5 mg/kg; ED50 (Mus musculus [32]): 6.4 mg/kg; ED50 (Mus musculus [33]): 3 mg/kg; ED50 (Mus musculus [34]): 22.8 mg/kg; ED50 (Mus musculus [35]): 8.7 mg/kg; ED50 (Mus musculus [36]): 2.8 mg/kg; ED50 (Mus musculus [37]): 27.2 mg/kg; GM (Staphylococcus sp. [38]): 0.74
CN[C@H](CC(C)C)C(=O)N[C@H]1C(=O)N[C@@H](CC(N)=O)C(=O)N[C@H]2C(=O)N[C@H]3C(=O)N[C@H](C(=O)N[C@H](C(=O)O)c4cc(O)cc(O)c4-c4cc3ccc4O)[C@H](O)c3ccc(c(Cl)c3)Oc3cc2cc(c3O[C@@H]2O[C@H](CO)[C@@H](O)[C@H](O)[C@H]2O[C@H]2C[C@](C)(N)[C@H](O)[C@H](C)O2)Oc2ccc(cc2Cl)[C@H]1O [VANCOMYCIN] | > 20 | > 20 | 0.6 (≈ 0.414 µM) | 23.7 | 36.9 | 0.75 | 2.5 (≈ 1.73 µM) | 17.2 | 4 | 7.8 | 0.24 | 0.3 (≈ 0.207 µM) | 2.5 (≈ 1.73 µM) | 2.5 (≈ 1.73 µM) | 2.5 (≈ 1.73 µM) | 2.5 (≈ 1.73 µM) | 0.4 | 0.35 | 0.6 (≈ 0.414 µM) | 0.6 (≈ 0.414 µM) | MIC (Mus musculus [39]): 1.2 mg/L (≈ 0.828 µM); MIC (Mus musculus [40]): 2.5 mg/L (≈ 1.73 µM); MIC (Mus musculus [41]): 0.6 mg/L (≈ 0.414 µM); MIC (Mus musculus [42]): 0.3 mg/L (≈ 0.207 µM); MIC (Mus musculus [43]): > 40 mg/L; MIC (Mus musculus [44]): > 40 mg/L; ED50 (Mus musculus [45]): < 1.5 mg/kg; ED50 (Mus musculus [31]): > 50 mg/kg; ED50 (Mus musculus [32]): 16.7 mg/kg; ED50 (Mus musculus [33]): 8.7 mg/kg; ED50 (Mus musculus [35]): > 50 mg/kg; ED50 (Mus musculus [36]): > 50 mg/kg; ED50 (Mus musculus [37]): > 50 mg/kg; MIC (Mus musculus [46]): > 40 mg/L; MIC (Mus musculus [47]): > 40 mg/L; MIC (Mus musculus [48]): 1.2 mg/L (≈ 0.828 µM)
